Data taken from ChEMBL document CHEMBL1926630, “Structure-activity relationships of chalcone analogs as potential inhibitors of ADP- and collagen-induced platelet aggregation” (2011).

Legend:
[1] = Antiplatelet activity against New Zealand white rabbit platelets assessed as inhibition of ADP-induced platelet aggregation at 50 ug/mL treated 2 mins before ADP challenge measured after 4 mins by turbidimetric analysis; format: functional; settings: Oryctolagus cuniculus
How it was run: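 Washed platelets from ear-vein blood (acid-citrate dextrose), washed in Ca²⁺-free Tyrode's with BSA, heparin and apyrase, resuspended in Tyrode's with 1 mM Ca²⁺ at 2.5 × 10⁸/mL. Stirred at 900 rpm, preincubated 2 min at 37 °C with compound or vehicle (DMSO, final 0.5%), then challenged with 20 μM ADP. Maximal light-transmission rise within 4 min; inhibition computed versus vehicle.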

[2] = Antiplatelet activity against New Zealand white rabbit platelets assessed as inhibition of collagen-induced platelet aggregation at 50 ug/mL treated 2 mins before collagen challenge measured after 4 mins by turbidimetric analysis; format: functional; settings: Oryctolagus cuniculus
How it was run: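 Rabbit washed platelets (EDTA-treated PRP, washed in Ca²⁺-free Tyrode's with BSA, heparin and apyrase at 37 °C for 20 min) were resuspended in 1 mM Ca²⁺ Tyrode's at 2.5 × 10⁸/mL. Compound or DMSO vehicle (final 0.5%) was added for 2 min at 37 °C with 900 rpm stirring before collagen. Read-out was peak transmission increase within 4 min, expressed as inhibition relative to vehicle.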

cells [3] = settings: Oryctolagus cuniculus, New Zealand white, Platelet, read-out: INH
cells [4] = settings: Oryctolagus cuniculus, New Zealand white, Platelet, read-out: INH; remark: listed apart in the source

## COc1cccc(/C=C/C(=O)c2ccc(OCC=C(C)C)cc2O)c1OC
[1]
  inhibition at 50 µg/mL: 21.3%
[2]
  inhibition at 50 µg/mL: 19.7%

## COc1ccc(/C=C/C(=O)c2ccc(OCC=C(C)C)cc2O)c(OC)c1OC
[1]
  inhibition at 50 µg/mL: 21.4%
[2]
  inhibition at 50 µg/mL: 12.6%

## COc1ccc(/C=C/C(=O)c2ccc(OCC=C(C)C)cc2O)cc1OC
[1]
  inhibition at 50 µg/mL: 24.3%
[2]
  inhibition at 50 µg/mL: 10.3%

## COc1cc(/C=C/C(=O)c2ccc(OCC=C(C)C)cc2O)cc(OC)c1OC
[1]
  inhibition at 50 µg/mL: 27.1%
[2]
  inhibition at 50 µg/mL: 7.9%

## Cc1ccc(/C=C/C(=O)c2ccc(O)c(CN3CCOCC3)c2)o1
[1]
  inhibition at 50 µg/mL: 12.8%
[2]
  inhibition at 50 µg/mL: 0%

## COc1ccc(/C=C/C(=O)c2ccc(C)cc2)c(CN2CCOCC2)c1O
[1]
  inhibition at 50 µg/mL: 99.3%
[2]
  inhibition at 50 µg/mL: 57.6%

## COc1ccc(/C=C/C(=O)c2ccc(OCC=C(C)C)cc2O)cc1O
[1]
  inhibition at 50 µg/mL: 23%
[2]
  inhibition at 50 µg/mL: 13.4%

## COc1cc(OC)c(OC)cc1/C=C/C(=O)c1ccc(OCC=C(C)C)cc1O
[1]
  inhibition at 50 µg/mL: 15.7%
[2]
  inhibition at 50 µg/mL: 4%

## COc1ccc(/C=C/C(=O)c2ccc(OCC=C(C)C)cc2O)c(OC)c1
[1]
  inhibition at 50 µg/mL: 42.7%
[2]
  inhibition at 50 µg/mL: 39.2%

## COc1ccc(OC)c(/C=C/C(=O)c2ccc(OCC=C(C)C)cc2O)c1
[1]
  inhibition at 50 µg/mL: 22.8%
[2]
  inhibition at 50 µg/mL: 14.9%

## COc1cc(/C=C/C(=O)c2ccc(OCC=C(C)C)cc2O)cc(OC)c1
[1]
  inhibition at 50 µg/mL: 20.7%
[2]
  inhibition at 50 µg/mL: 8.7%

## CC(C)=CCOc1ccc(C(=O)/C=C/c2ccc3c(c2)OCO3)c(O)c1
[1]
  inhibition at 50 µg/mL: 20%
[2]
  inhibition at 50 µg/mL: 17.3%

## C=CCOc1ccc(C(=O)/C=C/c2ccc(OC)c(OC)c2OC)c(O)c1
[1]
  inhibition at 50 µg/mL: 26.4%
[2]
  inhibition at 50 µg/mL: 14.9%

## C=CCOc1ccc(C(=O)/C=C/c2cccc(OC)c2OC)c(O)c1
[1]
  inhibition at 50 µg/mL: 30.8%
[2]
  inhibition at 50 µg/mL: 44.7%

## C=CCOc1ccc(C(=O)/C=C/c2ccc3c(c2)OCO3)c(O)c1
[1]
  inhibition at 50 µg/mL: 21.4%
[2]
  inhibition at 50 µg/mL: 7.9%

## C=CCOc1ccc(C(=O)/C=C/c2cc(OC)ccc2OC)c(O)c1
[1]
  inhibition at 50 µg/mL: 33.6%
[2]
  inhibition at 50 µg/mL: 57.2%

## C=CCOc1ccc(C(=O)/C=C/c2ccc(OC)cc2)c(O)c1
[1]
  inhibition at 50 µg/mL: 24.9%
[2]
  inhibition at 50 µg/mL: 5.5%

## C=CCOc1ccc(C(=O)/C=C/c2ccc(OC)cc2OC)c(O)c1
[1]
  inhibition at 50 µg/mL: 35.2%
[2]
  inhibition at 50 µg/mL: 53.4%

## C=CCOc1ccc(C(=O)/C=C/c2cc(OC)c(OC)c(OC)c2)c(O)c1
[1]
  inhibition at 50 µg/mL: 70.4%
[2]
  inhibition at 50 µg/mL: 43.2%

## C=CCOc1ccc(C(=O)/C=C/c2cc(OC)c(OC)cc2OC)c(O)c1
[1]
  inhibition at 50 µg/mL: 21.6%
[2]
  inhibition at 50 µg/mL: 0%

## C=CCOc1ccc(C(=O)/C=C/c2cc(OC)cc(OC)c2)c(O)c1
[1]
  inhibition at 50 µg/mL: 30.8%
[2]
  inhibition at 50 µg/mL: 13.4%

## C=CCOc1ccc(C(=O)/C=C/c2ccccc2)c(O)c1
[1]
  inhibition at 50 µg/mL: 25.6%
[2]
  inhibition at 50 µg/mL: 6.3%

## Cc1ccsc1/C=C/C(=O)c1ccc(O)c(CN2CCOCC2)c1
[1]
  inhibition at 50 µg/mL: 21.4%
[2]
  inhibition at 50 µg/mL: 12.5%

## CCOc1cc(O)c(C(=O)/C=C/c2ccco2)cc1CN1CCOCC1
[1]
  inhibition at 50 µg/mL: 22.5%
[2]
  inhibition at 50 µg/mL: 0%

## CCOc1cc(O)c(C(=O)/C=C/c2ccccn2)cc1CN1CCOCC1
[1]
  inhibition at 50 µg/mL: 100%
[2]
  inhibition at 50 µg/mL: 43%

## COc1ccc(/C=C/C(=O)c2cccc(C)c2)c(CN2CCOCC2)c1O
[1]
  inhibition at 50 µg/mL: 100%
[2]
  inhibition at 50 µg/mL: 78%

## COc1ccc(/C=C/C(=O)c2cccs2)c(CN2CCCCC2)c1O
[1]
  inhibition at 50 µg/mL: 100%
[2]
  inhibition at 50 µg/mL: 95.2%

## O=C(/C=C/c1ccccn1)c1ccc(O)c(CN2CCOCC2)c1
[1]
  inhibition at 50 µg/mL: 99.3%
[2]
  inhibition at 50 µg/mL: 63.5%

## Cc1ccsc1/C=C/C(=O)c1cc(CN2CCOCC2)c(O)c(CN2CCOCC2)c1
[1]
  inhibition at 50 µg/mL: 24.9%
[2]
  inhibition at 50 µg/mL: 50%

## COc1ccc(/C=C/C(=O)c2cccnc2)c(CN2CCCCC2)c1O
[1]
  inhibition at 50 µg/mL: 100%
[2]
  inhibition at 50 µg/mL: 98.4%

## O=C(/C=C/c1ccccn1)c1ccc(CN2CCOCC2)c(O)c1
[1]
  inhibition at 50 µg/mL: 100%
[2]
  inhibition at 50 µg/mL: 98.4%

## O=C(/C=C/c1ccncc1)c1ccc(CN2CCOCC2)c(O)c1
[1]
  inhibition at 50 µg/mL: 100%
[2]
  inhibition at 50 µg/mL: 100%

## O=C(/C=C/c1ccccc1)c1cccc(O)c1CN1CCOCC1
[1]
  inhibition at 50 µg/mL: 100%
[2]
  inhibition at 50 µg/mL: 89.8%

## O=C(/C=C/c1ccccn1)c1ccc(CN2CCOCC2)c(O)c1CN1CCOCC1
[1]
  inhibition at 50 µg/mL: 100%
[2]
  inhibition at 50 µg/mL: 100%

## O=C(/C=C/c1ccccn1)c1ccc(O)c(CN2CCOCC2)c1O
[1]
  inhibition at 50 µg/mL: 100%
[2]
  inhibition at 50 µg/mL: 12.5%

## COc1ccc(C(=O)/C=C/c2ccccn2)c(O)c1CN1CCOCC1
[1]
  inhibition at 50 µg/mL: 100%
[2]
  inhibition at 50 µg/mL: 93.7%

## CC(C)Oc1ccc(C(=O)/C=C/c2cccs2)c(O)c1CN1CCOCC1
[1]
  inhibition at 50 µg/mL: 29%
[2]
  inhibition at 50 µg/mL: 3.2%

## O=C(/C=C/c1cccs1)c1cccc(O)c1CN1CCOCC1
[1]
  inhibition at 50 µg/mL: 100%
[2]
  inhibition at 50 µg/mL: 83.5%

## COc1cc(O)c(C(=O)/C=C/c2cccs2)cc1CN1CCOCC1
[1]
  inhibition at 50 µg/mL: 26.4%
[2]
  inhibition at 50 µg/mL: 11.1%

## COc1cc(O)c(C(=O)/C=C/c2ccco2)cc1CN1CCOCC1
[1]
  inhibition at 50 µg/mL: 17.2%
[2]
  inhibition at 50 µg/mL: 19.7%

## COc1cc(O)c(C(=O)/C=C/c2cccnc2)cc1CN1CCOCC1
[1]
  inhibition at 50 µg/mL: 100%
[2]
  inhibition at 50 µg/mL: 96.1%

## O=C(/C=C/c1ccccc1)c1ccc(O)c(CN2CCOCC2)c1
[1]
  inhibition at 50 µg/mL: 34.2%
[2]
  inhibition at 50 µg/mL: 20.3%

## O=C(/C=C/c1ccco1)c1ccc(O)c(CN2CCOCC2)c1
[1]
  inhibition at 50 µg/mL: 18.4%
[2]
  inhibition at 50 µg/mL: 4.7%

## O=C(/C=C/c1cccs1)c1ccc(O)c(CN2CCOCC2)c1
[1]
  inhibition at 50 µg/mL: 23.4%
[2]
  inhibition at 50 µg/mL: 25%

## CCOc1cc(O)c(C(=O)/C=C/c2sccc2C)cc1CN1CCOCC1
[1]
  inhibition at 50 µg/mL: 32.3%
[2]
  inhibition at 50 µg/mL: 0%

## CCOc1cc(O)c(C(=O)/C=C/c2cccnc2)cc1CN1CCOCC1
[1]
  inhibition at 50 µg/mL: 100%
[2]
  inhibition at 50 µg/mL: 46.9%

## COc1cc(O)c(C(=O)/C=C/c2ccccc2)cc1CN1CCOCC1
[1]
  inhibition at 50 µg/mL: 97.2%
[2]
  inhibition at 50 µg/mL: 29.2%

## CC(C)Oc1cc(O)c(C(=O)/C=C/c2cccs2)cc1CN1CCOCC1
[1]
  inhibition at 50 µg/mL: 23.4%
[2]
  inhibition at 50 µg/mL: 0%

## CCOc1cc(O)c(C(=O)/C=C/c2ccc(C)o2)cc1CN1CCOCC1
[1]
  inhibition at 50 µg/mL: 16.5%
[2]
  inhibition at 50 µg/mL: 0%

## O=C(/C=C/c1ccccn1)c1cc(CN2CCOCC2)c(O)c(CN2CCOCC2)c1
[1]
  inhibition at 50 µg/mL: 100%
[2]
  inhibition at 50 µg/mL: 78.6%

## CC(C)=CCOc1ccc(C(=O)/C=C/c2sccc2C)c(O)c1CN1CCOCC1
[1]
  inhibition at 50 µg/mL: 14.2%
[2]
  inhibition at 50 µg/mL: 11.1%

## O=C(/C=C/c1cccnc1)c1ccc(CN2CCOCC2)c(O)c1
[1]
  inhibition at 50 µg/mL: 100%
[2]
  inhibition at 50 µg/mL: 95.3%

## Cc1ccsc1/C=C/C(=O)c1cccc(O)c1CN1CCOCC1
[1]
  inhibition at 50 µg/mL: 79.1%
[2]
  inhibition at 50 µg/mL: 65.5%

## COc1ccc(/C=C/C(=O)c2cc(CN3CCOCC3)c(OC)cc2O)cc1
[1]
  inhibition at 50 µg/mL: 36.7%
[2]
  inhibition at 50 µg/mL: 7.1%

## COc1ccc(/C=C/C(=O)c2ccco2)c(CN2CCCCC2)c1O
[1]
  inhibition at 50 µg/mL: 100%
[2]
  inhibition at 50 µg/mL: 93.7%

## O=C(/C=C/c1cccnc1)c1ccc(O)c(CN2CCOCC2)c1
[1]
  inhibition at 50 µg/mL: 100%
[2]
  inhibition at 50 µg/mL: 56.4%

## CCOc1cc(O)c(C(=O)/C=C/c2ccccc2)cc1CN1CCOCC1
[1]
  inhibition at 50 µg/mL: 39.3%
[2]
  inhibition at 50 µg/mL: 2.3%

## O=C(/C=C/c1ccncc1)c1ccc(O)c(CN2CCOCC2)c1
[1]
  inhibition at 50 µg/mL: 100%
[2]
  inhibition at 50 µg/mL: 79.4%

## O=C(/C=C/c1ccco1)c1cccc(O)c1CN1CCOCC1
[1]
  inhibition at 50 µg/mL: 100%
[2]
  inhibition at 50 µg/mL: 60.8%

## COc1ccc(/C=C/C(=O)c2ccc(OCC=C(C)C)cc2O)cc1
[1]
  inhibition at 50 µg/mL: 25.7%
[2]
  inhibition at 50 µg/mL: 17.3%

## COC(=O)[C@H](c1ccccc1Cl)N1CCc2sccc2C1 [CLOPIDOGREL]
Cells [3]
  inhibition at 9.6 µg/mL: 85.2%
Cells [4]
  inhibition at 9.6 µg/mL: 3.5%

## CC(C)=CCOc1ccc(C(=O)/C=C/c2ccccc2)c(O)c1 [CORDOIN]
[1]
  inhibition at 50 µg/mL: 16.4%
[2]
  inhibition at 50 µg/mL: 6.3%
